ChEMBL document CHEMBL1153410, “Phenolic compounds with radical scavenging and cyclooxygenase-2 (COX-2) inhibitory activities from Dioscorea opposita” (Bioorg Med Chem, 2009)
Converted amounts (≈) assume the structure as drawn.

Experiments:
[1] = system: Radical scavenging activity; assay: Antioxidant activity assessed as DPPH radical scavenging activity after 30 mins by microplate reader assay; type: functional
In short: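 Mixed 1 min, then kept at room temperature ([…]) for 30 min. Absorbance read at 515 nm. Scavenging % corrected for a no-DPPH blank. IC50 taken from a calibration curve. Triplicate experiments, mean reported.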

[2] = Antioxidant activity assessed as superoxide radical scavenging activity after 20 mins by NBT reduction assay; type: functional
In short: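 Superoxide made by xanthine/xanthine oxidase and detected by NBT reduction. Xanthine oxidase (0.8 U/ml stock) added, then 37 °C for 20 min. Stopped with 1 M HCl and read at 560 nm. Blank lacks enzyme. IC50 from a calibration curve. Triplicate experiments, mean.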

[3] = biological target: T1, Prostaglandin G/H synthase 1 (Ovis aries, UniProt P05979); assay: Inhibition of ovine COX1 by colorimetric assay
T1 sequence (P05979 whole entry): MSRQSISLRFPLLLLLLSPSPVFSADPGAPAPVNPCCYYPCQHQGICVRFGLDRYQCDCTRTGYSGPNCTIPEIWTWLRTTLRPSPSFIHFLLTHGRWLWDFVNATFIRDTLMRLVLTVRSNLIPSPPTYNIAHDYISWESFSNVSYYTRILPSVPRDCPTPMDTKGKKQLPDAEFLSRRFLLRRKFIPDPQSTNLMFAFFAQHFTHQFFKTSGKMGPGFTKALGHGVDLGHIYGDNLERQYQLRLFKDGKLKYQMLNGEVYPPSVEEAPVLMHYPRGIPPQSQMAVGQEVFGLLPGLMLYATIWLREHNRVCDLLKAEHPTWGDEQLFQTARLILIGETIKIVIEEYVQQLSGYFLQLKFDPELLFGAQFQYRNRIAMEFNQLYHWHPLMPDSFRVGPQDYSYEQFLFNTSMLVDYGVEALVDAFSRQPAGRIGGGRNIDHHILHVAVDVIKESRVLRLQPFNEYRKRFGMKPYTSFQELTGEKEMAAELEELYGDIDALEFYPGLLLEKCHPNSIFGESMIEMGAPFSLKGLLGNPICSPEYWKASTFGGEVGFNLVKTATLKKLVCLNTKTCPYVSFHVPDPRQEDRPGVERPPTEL
In short: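 Ovine COX-1, colorimetric inhibitor screening kit. Enzyme preincubated 5 min at 25 °C with compound. Arachidonic acid (final 1.1 mM) and TMPD then added, 5 min at 25 °C. Inhibition % = [1−(A1−A2)/A0]×100, blank without TMPD. IC50 from calibration curve over several concentrations. Triplicate experiments, mean reported.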

| Structure (SMILES) | IC50 [1] [µg/mL] | IC50 [2] [µg/mL] | IC50 [3] [µM] |
| --- | --- | --- | --- |
| COc1cc2c(ccc3cc(O)cc(OC)c32)cc1O | 31.4 (≈ 116 µM) | 39.6 (≈ 147 µM) | 11.1 |
| COc1c(O)cccc1CCc1cc(O)cc(O)c1 | 46.7 (≈ 179 µM) | > 100 | > 384 |
| COc1cc(O)cc2c1Oc1ccccc1CC2 | 40.6 (≈ 168 µM) | > 100 | > 413 |
| Oc1cc(O)cc(CCc2ccccc2O)c1 | > 100 | > 100 | > 434 |
| COc1cc(CC[C@@H](O)C[C@H](O)CCc2ccc(O)c(OC)c2)ccc1O | 12.3 (≈ 32.7 µM) | 48.7 (≈ 129 µM) | > 266 |
| COc1cc(O)cc2c1-c1c(O)cccc1CC2 [HIRCINOL] | 63.8 (≈ 263 µM) | 62.4 (≈ 258 µM) | > 413 |
| Oc1ccc(CC[C@@H](O)C[C@H](O)CCc2ccc(O)cc2)cc1 [(+)-HANNOKINOL] | > 100 | > 100 | > 316 |
| O=C1O[C@H]([C@@H](O)CO)C(O)=C1O [ASCORBIC ACID] | 19.2 (≈ 109 µM) | 16.7 (≈ 94.8 µM) |  |
| COc1cc(O)cc(CCc2ccccc2O)c1 [BATATASIN IV] | > 100 | > 100 | > 409 |
| COc1c(O)cc(CCc2ccccc2)cc1O | 37.5 (≈ 154 µM) | > 100 | > 409 |
| O=c1cc(-c2ccc(O)cc2)oc2cc(O)cc(O)c12 [APIGENIN] | > 100 | > 100 | > 370 |
| COc1cc(O)c2c(c1)CCc1cc(O)ccc1-2 [LUSIANTHRIDIN] | 43 (≈ 177 µM) | 51.5 (≈ 213 µM) | > 413 |
| O=C(/C=C/C=C/c1ccc(O)cc1)CCc1ccc(O)cc1 | > 100 | 44.1 (≈ 150 µM) | > 340 |
| Oc1cc(O)c2c(c1)OC(c1ccc(O)c(O)c1)C(O)C2 (stereo not given) [CATECHIN] | 13.5 (≈ 46.5 µM) | 13.7 (≈ 47.2 µM) |  |
| COc1ccc(CCc2ccccc2O)cc1OC | > 100 | > 100 | > 387 |
| O=C(/C=C/C=C/c1ccc(O)cc1)/C=C/c1ccc(O)cc1 | > 100 | > 100 | 19.8 |
| Oc1cc(O)c2c(c1)CCc1ccccc1O2 | > 100 | > 100 | > 438 |
| COc1cc(CCc2cc(O)cc(O)c2)ccc1O [TRISTIN] | 35.2 (≈ 135 µM) | 51.6 (≈ 198 µM) |  |
| COc1cc(CCc2ccccc2O)cc(OC)c1O | 28.8 (≈ 105 µM) | 56.3 (≈ 205 µM) | > 365 |
| COc1cc(/C=C/C=C/C(=O)CCc2ccc(O)cc2)ccc1O | 40 (≈ 123 µM) | 38.8 (≈ 120 µM) | > 308 |
| COc1cc(O)cc(CCc2cccc(O)c2)c1 [BATATASIN III] | > 100 | > 100 | > 409 |
